Experimental findings from ChEMBL document CHEMBL1287796, “Discovery of new chemotype dipeptidyl peptidase IV inhibitors having (R)-3-amino-3-methyl piperidine as a pharmacophore” (Bioorg Med Chem Lett, 2010) are described below.

In data set [1] the test system is Liver microsomes. Kind of data set: Metabolic stability in rat liver microsomes at 10 uM after 39 mins. Type of data set: ADME, Microsome. The following applies: 0.5 h, in the assay text read “30 mins” for “39 mins”. In a few lines:
(§1)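 Compound incubated for 30 min with hepatic microsomes (human or rat) plus NADPH. Metabolic stability is expressed as clearance in ml/min/mg protein.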
(Liver microsomes are a subcellular fraction often used to study metabolism.)

Another data set deals with Cytochrome P450 3A4 (Homo sapiens, UniProt P08684). Description: Inhibition of CYP3A4 in human liver microsomes after 10 mins. In kind it is ADME, Microsome. In a few lines: (§2)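 Human liver microsomes incubated with test compound and NADPH for 10 min; CYP isoform inhibition reported as IC50.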
Cytochrome P450 3A4, sequence (P08684 whole entry, canonical isoform): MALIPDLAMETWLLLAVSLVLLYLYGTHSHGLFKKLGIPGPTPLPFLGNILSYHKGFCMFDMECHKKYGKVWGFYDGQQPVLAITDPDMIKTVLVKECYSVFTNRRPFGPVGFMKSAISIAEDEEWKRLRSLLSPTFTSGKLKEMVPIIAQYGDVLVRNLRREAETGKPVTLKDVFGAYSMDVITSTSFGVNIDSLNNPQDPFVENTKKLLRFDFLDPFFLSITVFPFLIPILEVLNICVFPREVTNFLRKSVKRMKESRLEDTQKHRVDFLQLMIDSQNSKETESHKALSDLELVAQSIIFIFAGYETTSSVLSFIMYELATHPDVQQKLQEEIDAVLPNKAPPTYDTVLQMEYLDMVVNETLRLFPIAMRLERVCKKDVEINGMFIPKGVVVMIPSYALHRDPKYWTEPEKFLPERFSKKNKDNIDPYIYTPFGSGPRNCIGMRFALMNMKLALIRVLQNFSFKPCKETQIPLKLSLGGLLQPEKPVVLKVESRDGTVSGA
The test system of data set [2] is Liver microsomes. Kind of data set: Metabolic stability in human liver microsomes at 10 uM after 39 mins. In kind it is ADME, Microsome. As to conditions: 0.5 h, in the assay text read “30 mins” for “39 mins”. In a few lines:
as §1

Another data set addresses Dipeptidyl peptidase 8 (Homo sapiens, UniProt Q6V1X1). Description: Inhibition of DPP8.
The target of the next data set is Cytochrome P450 2D6 (Homo sapiens, UniProt P10635). Description: Inhibition of CYP2D6 in human liver microsomes after 10 mins. In kind it is ADME, Microsome. The method in brief:
as §2

The next data set concerns the target Dipeptidyl peptidase 9 (Homo sapiens, UniProt Q86TI2). Kind of data set: Inhibition of DPP9.
The next data set addresses T1, Cytochrome P450 1A2 (Homo sapiens, UniProt P05177).
T1 sequence (P05177 whole entry): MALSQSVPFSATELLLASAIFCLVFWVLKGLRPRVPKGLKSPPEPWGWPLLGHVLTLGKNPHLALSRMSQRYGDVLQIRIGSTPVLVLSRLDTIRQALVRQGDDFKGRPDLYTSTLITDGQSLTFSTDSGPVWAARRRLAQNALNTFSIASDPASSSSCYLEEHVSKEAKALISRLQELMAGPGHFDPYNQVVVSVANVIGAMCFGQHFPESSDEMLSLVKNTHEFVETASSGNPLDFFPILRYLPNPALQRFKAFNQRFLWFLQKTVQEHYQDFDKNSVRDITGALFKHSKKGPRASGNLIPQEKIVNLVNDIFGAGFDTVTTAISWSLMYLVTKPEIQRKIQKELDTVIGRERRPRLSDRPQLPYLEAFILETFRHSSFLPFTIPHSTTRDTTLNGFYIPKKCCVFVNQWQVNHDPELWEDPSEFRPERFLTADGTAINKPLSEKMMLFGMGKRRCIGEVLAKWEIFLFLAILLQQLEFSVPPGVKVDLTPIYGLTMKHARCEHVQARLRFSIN
Kind of data set: Inhibition of CYP1A2 in human liver microsomes after 10 mins. In kind it is ADME, Microsome. In a few lines:
as §2

Data set [3] is described as follows: Lipophilicity, log P of the compound. As to conditions: octanol/water. In kind it is physicochemical.
Data set [4] is described as follows: Protein binding in human serum. Type of data set: ADME, cell-free. As to conditions: read-out: PB (converted).
Data set [5] is filed under the species Rattus norvegicus. The following applies: Zucker-Fatty, 1 mg/kg.
The species named for data set [6] is Rattus norvegicus. The following applies: Zucker-Fatty, 1 mg/kg. This is another data set of the same source.
The nature of data set [7]: Oral bioavailability in rat at 10 mg/kg. Type of data set: ADME, organism-based. As to conditions: in vivo.
Data set [8] in a line: Tmax in rat at 1 mg/kg, iv and 10 mg/kg, po. In kind it is ADME, organism-based. The following applies: in vivo.
The nature of data set [9]: Half life in rat at 10 mg/kg, po. In kind it is ADME, organism-based. More on the design: dose 10 mg/kg, route oral. The following applies: in vivo.
Data set [10] can be described thus: Volume of distribution at steady state in rat at 1 mg/kg, iv. Type of data set: ADME, organism-based. Details: dose 1 mg/kg, route intravenous. As to conditions: in vivo, read-out: Vdss.
Data set [11] in a line: Clearance in rat at 1 mg/kg, iv. Type of data set: ADME, organism-based. More on the design: dose 1 mg/kg, route intravenous. The following applies: in vivo.

Active and inactive are the calls of the source. The rule behind the calls is not given here. Where only a bound is given, the exact number is not on record here.

Dipeptidyl peptidase 8, sequence (Q6V1X1 whole entry): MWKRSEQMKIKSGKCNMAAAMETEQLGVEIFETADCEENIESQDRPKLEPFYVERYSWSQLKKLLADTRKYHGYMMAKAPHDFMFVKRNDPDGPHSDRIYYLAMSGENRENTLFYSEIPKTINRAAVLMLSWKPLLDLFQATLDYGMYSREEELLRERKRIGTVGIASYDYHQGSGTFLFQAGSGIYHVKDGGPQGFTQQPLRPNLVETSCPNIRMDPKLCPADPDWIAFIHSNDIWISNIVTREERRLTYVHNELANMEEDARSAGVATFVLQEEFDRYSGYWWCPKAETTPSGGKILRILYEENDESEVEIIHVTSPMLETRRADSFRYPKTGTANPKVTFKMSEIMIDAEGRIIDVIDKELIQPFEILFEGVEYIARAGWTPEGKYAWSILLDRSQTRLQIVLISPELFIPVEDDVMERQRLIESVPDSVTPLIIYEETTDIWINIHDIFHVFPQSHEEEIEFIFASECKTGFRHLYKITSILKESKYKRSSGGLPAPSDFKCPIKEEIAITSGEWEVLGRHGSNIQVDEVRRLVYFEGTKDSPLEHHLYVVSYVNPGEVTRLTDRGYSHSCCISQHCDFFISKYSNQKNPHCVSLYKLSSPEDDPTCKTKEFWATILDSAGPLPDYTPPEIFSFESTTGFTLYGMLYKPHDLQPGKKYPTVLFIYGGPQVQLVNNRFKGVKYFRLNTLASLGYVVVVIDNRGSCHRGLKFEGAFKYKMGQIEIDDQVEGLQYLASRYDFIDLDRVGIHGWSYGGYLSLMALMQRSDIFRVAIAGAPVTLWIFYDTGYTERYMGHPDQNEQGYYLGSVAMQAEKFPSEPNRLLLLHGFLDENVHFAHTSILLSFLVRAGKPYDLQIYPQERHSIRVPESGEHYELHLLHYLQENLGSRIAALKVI
Dipeptidyl peptidase 9, sequence (Q86TI2 whole entry): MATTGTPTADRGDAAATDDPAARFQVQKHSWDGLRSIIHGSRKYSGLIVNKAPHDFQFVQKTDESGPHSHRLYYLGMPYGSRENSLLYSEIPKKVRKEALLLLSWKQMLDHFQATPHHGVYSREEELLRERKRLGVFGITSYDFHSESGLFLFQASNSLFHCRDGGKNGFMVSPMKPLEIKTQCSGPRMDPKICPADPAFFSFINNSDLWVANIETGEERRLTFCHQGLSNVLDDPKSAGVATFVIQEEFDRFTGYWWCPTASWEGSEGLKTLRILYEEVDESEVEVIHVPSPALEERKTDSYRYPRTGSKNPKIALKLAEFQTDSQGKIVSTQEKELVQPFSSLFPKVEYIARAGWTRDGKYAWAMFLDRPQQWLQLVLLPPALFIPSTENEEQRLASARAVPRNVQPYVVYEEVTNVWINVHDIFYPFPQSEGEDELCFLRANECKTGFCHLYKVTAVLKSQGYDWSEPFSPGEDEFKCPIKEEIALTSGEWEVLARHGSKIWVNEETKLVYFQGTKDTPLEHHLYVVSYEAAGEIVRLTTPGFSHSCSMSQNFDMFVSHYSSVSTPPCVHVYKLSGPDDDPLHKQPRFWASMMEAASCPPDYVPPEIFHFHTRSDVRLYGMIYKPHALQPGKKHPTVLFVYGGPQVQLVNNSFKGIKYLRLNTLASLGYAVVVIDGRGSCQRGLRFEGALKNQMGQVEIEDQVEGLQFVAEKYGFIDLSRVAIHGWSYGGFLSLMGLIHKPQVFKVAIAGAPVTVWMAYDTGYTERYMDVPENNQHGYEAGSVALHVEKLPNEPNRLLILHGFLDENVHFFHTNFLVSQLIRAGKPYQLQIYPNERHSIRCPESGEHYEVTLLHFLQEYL
Cytochrome P450 2D6, sequence (P10635 whole entry): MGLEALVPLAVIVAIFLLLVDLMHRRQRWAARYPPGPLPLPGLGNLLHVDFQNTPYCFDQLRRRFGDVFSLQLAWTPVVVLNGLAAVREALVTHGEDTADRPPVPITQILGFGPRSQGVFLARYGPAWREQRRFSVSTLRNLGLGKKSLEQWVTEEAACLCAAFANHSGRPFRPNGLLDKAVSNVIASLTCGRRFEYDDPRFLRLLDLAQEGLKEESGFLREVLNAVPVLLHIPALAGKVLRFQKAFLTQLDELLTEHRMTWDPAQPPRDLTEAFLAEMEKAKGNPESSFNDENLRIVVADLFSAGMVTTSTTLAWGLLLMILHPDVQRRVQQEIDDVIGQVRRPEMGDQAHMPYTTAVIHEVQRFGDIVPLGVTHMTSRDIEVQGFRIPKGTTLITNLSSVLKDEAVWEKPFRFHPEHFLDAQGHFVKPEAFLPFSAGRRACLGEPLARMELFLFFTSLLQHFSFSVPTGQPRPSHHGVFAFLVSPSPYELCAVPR

On to `Cl.Cn1c(=O)c2c(cc(N3CCC[C@@](C)(N)C3)n2Cc2cc(F)ccc2Cl)n(C)c1=O`, for which the Microsomal clearance in the data set with Liver microsomes [1] was 46 µL/min/mg; with Liver microsomes [2], 82 µL/min/mg. The IC50 (usually the point on the concentration scale where inhibition reaches its midpoint) against Cytochrome P450 3A4 was 10.2 µM; on Dipeptidyl peptidase 8, greater than 10 µM; against Cytochrome P450 2D6, 3.4 µM; against Dipeptidyl peptidase 9 it was greater than 10 µM; against Cytochrome P450 1A2 it was greater than 40 µM.

For the compound `Cn1cnc2cc(N3CCC[C@@](C)(N)C3)n(Cc3ccccc3C#N)c2c1=O`, the IC50 against Dipeptidyl peptidase 8 and against Dipeptidyl peptidase 9 was greater than 10 µM throughout.

On to `Cl.Cn1c(=O)c2c(cc(N3CCC[C@@](C)(N)C3)n2Cc2cc(F)ccc2Cl)n(CCCO)c1=O`, for which the Microsomal clearance in the data set on Liver microsomes [1] is 17 µL/min/mg; in the data set with Liver microsomes [2], 16 µL/min/mg. Also, the IC50 at Cytochrome P450 3A4 was 7.7 µM; on Dipeptidyl peptidase 8, greater than 10 µM; at Cytochrome P450 2D6 it was 0.2 µM; at Dipeptidyl peptidase 9 it was greater than 10 µM; at Cytochrome P450 1A2 it was greater than 40 µM.

Take `CCOCCCn1c(=O)n(C)c(=O)c2c1cc(N1CCC[C@@](C)(N)C1)n2Cc1cc(F)ccc1Cl`: the IC50 against Dipeptidyl peptidase 8 and against Dipeptidyl peptidase 9 was greater than 10 µM throughout.

As for `Cn1c(=O)c2c(cc(N3CCC[C@@](C)(N)C3)n2Cc2ccccc2C#N)n(C)c1=O`, the IC50 on Dipeptidyl peptidase 8 and against Dipeptidyl peptidase 9 was greater than 10 µM throughout. The logP (in general, the decadic logarithm of the partition coefficient of the neutral form, usually between octanol and water) in data set [3] stood at 0.28.

Turning to `Cn1cnc2cc(N3CCC[C@@](C)(N)C3)n(Cc3cc(F)ccc3C#N)c2c1=O`, the IC50 against Dipeptidyl peptidase 8 and on Dipeptidyl peptidase 9 was greater than 10 µM each time.

On to `CN(C)C(=O)Cn1c(=O)n(C)c(=O)c2c1cc(N1CCC[C@@](C)(N)C1)n2Cc1cc(F)ccc1Cl.Cl`, for which the Microsomal clearance in the data set with Liver microsomes [1] is less than 10 µL/min/mg; with Liver microsomes [2] it was 19 µL/min/mg. For the same compound, the IC50 at Cytochrome P450 3A4 was 13.4 µM; at Dipeptidyl peptidase 8, greater than 10 µM; against Cytochrome P450 2D6, less than 0.165 µM; on Dipeptidyl peptidase 9, greater than 10 µM; against Cytochrome P450 1A2, 26.3 µM.

On to `Cn1cnc2cc(N3CCC[C@@](C)(N)C3)n(Cc3cc(F)ccc3Cl)c2c1=O`, for which the IC50 on Dipeptidyl peptidase 8 and on Dipeptidyl peptidase 9 was greater than 10 µM each time.

In the case of `Cc1ccc(F)cc1Cn1c(N2CCC[C@@](C)(N)C2)cc2c1c(=O)n(C)c(=O)n2C.Cl`, the Microsomal clearance in the data set on Liver microsomes [1] is 13 µL/min/mg; in the data set on Liver microsomes [2] it was 56 µL/min/mg. In addition, the IC50 is 20.2 µM at Cytochrome P450 3A4; greater than 10 µM at Dipeptidyl peptidase 8; greater than 40 µM on Cytochrome P450 2D6; greater than 10 µM at Dipeptidyl peptidase 9; greater than 40 µM on Cytochrome P450 1A2. In addition, the fraction unbound in data set [4] was 0.049. Also, the inhibition entry in the data set filed under Rattus norvegicus [5] and in the data set listed under Rattus norvegicus [6] was “Active” in each case. Besides, in [7], the bioavailability (as a rule, dose-corrected exposure relative to a reference, in per cent) amounted to 69.3%. The Tmax (usually the time at which the peak concentration occurs) in data set [8] came out at 3 h. The half-life (commonly how long it takes for the measured level to halve) in data set [9] is 4.69 h. The Vd in data set [10] worked out at 14.4 L/kg. Besides, in [11], the clearance (as a rule, the rate of elimination divided by the concentration) worked out at 51.5 mL/min/kg.

Turning to `Cc1ccc(F)cc1Cn1c(N2CCC[C@@](C)(N)C2)cc2ncn(C)c(=O)c21.Cl`, the Microsomal clearance in the data set with Liver microsomes [1] is 264 µL/min/mg; with Liver microsomes [2], 48 µL/min/mg. In addition, the IC50 is 11.9 µM against Cytochrome P450 3A4; greater than 10 µM against Dipeptidyl peptidase 8; 14.3 µM on Cytochrome P450 2D6; greater than 10 µM against Dipeptidyl peptidase 9; greater than 40 µM on Cytochrome P450 1A2.

`CCn1c(=O)n(C)c(=O)c2c1cc(N1CCC[C@@](C)(N)C1)n2Cc1cc(F)ccc1C#N.Cl`: the Microsomal clearance in the data set on Liver microsomes [1] was less than 10 µL/min/mg; with Liver microsomes [2], 21 µL/min/mg. Moreover, the half-inhibitory concentration (IC50) was 9.4 µM against Cytochrome P450 3A4; greater than 10 µM on Dipeptidyl peptidase 8; 0.4 µM against Cytochrome P450 2D6; greater than 10 µM against Dipeptidyl peptidase 9; 26.8 µM against Cytochrome P450 1A2.
